In publication PMC5218545 (Angewandte Chemie (International ed. in English), 2016):

Assays:
Format in all cases: biochemical
[1] = target: T1, recombinant purified enzyme 15-LOX-1 (Homo sapiens, UniProt P16050); experiment: ABPP two-step labeling of recombinant purified 15-LOX-1; settings: 10 min incubation with inhibitor, then 2 min with probe N144
T1 sequence (P16050 1-662): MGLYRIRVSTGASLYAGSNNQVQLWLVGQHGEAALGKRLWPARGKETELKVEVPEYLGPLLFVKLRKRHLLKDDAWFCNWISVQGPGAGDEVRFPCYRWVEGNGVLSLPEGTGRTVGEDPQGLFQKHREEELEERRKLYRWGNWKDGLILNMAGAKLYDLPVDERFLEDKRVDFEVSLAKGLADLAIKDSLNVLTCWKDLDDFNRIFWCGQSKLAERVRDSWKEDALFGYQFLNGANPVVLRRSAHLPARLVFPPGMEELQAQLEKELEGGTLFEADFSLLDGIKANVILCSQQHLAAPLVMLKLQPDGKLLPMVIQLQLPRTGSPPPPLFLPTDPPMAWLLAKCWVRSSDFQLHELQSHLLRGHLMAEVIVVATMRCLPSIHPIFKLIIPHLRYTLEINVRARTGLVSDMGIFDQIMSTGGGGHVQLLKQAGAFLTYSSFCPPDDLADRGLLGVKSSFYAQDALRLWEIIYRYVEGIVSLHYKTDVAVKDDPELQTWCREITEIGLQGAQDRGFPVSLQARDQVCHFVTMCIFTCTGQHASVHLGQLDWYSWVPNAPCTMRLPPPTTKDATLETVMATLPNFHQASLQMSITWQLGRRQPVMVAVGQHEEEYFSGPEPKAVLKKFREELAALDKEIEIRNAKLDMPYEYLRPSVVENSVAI
Procedure, shortened: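 Recombinant purified human 15-LOX-1 preincubated 10 min with a reversible 15-LOX-1 inhibitor or a 5-LOX inhibitor as control. Then 2 min with an alkene-tagged bis-alkyne probe. Biotinyl phenyl boronic acid was attached to the terminal alkene by oxidative Heck reaction. Equal enzyme amounts were run on Western blot and detected by HRP-streptavidin luminescence, alongside Coomassie staining and no-probe controls.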

[2] = target: T2, 15-LOX-1 in tissue lysates from different mice organs (Mus musculus, UniProt P39654); experiment: Activity-based labeling in mouse tissue lysates; settings: inhibitor 90 μM, three characteristic bands
T2 sequence (P39654 1-663): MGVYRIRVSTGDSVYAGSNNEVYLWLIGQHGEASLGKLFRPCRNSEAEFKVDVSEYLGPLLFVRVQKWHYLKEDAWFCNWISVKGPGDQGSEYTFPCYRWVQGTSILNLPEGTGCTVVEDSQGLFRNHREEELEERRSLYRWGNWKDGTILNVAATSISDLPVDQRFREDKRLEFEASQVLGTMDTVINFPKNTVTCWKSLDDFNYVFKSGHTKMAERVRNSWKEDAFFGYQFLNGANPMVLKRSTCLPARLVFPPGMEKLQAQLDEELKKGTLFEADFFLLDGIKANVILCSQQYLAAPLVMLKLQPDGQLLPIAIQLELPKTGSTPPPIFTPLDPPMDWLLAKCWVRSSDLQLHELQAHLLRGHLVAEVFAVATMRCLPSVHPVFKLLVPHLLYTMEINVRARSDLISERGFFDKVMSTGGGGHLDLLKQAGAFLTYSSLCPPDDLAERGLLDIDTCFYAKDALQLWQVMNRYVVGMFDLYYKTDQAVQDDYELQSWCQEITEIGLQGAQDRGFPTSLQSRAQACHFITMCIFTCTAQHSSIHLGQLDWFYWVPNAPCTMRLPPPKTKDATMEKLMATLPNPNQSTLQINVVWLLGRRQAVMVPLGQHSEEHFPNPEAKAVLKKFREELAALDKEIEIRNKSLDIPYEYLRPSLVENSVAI
Procedure, shortened: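 Mouse heart tissue lysate: endogenous enzyme preincubated with inhibitors at 90 μM, then labeled with an alkene-tagged bis-alkyne probe. The probe was biotinylated by oxidative Heck coupling with biotinyl phenyl boronic acid. Labeled proteins were detected on blot with HRP-conjugated streptavidin luminescence.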

[3] = target: T3, endogenous 15-LOX-1 in HeLa cell lysate (Homo sapiens, UniProt P16050); experiment: Activity-based labeling in HeLa cell lysate; settings: inhibitor 90 μM; bands also characterized by the 15-LOX-1 antibody
T3 sequence (P16050 1-662): T1 sequence (P16050 1-662)
Procedure, shortened: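 HeLa cell lysate: endogenous enzyme preincubated with inhibitors at 90 μM, then labeled with an alkene-tagged bis-alkyne probe. Biotinylation by oxidative Heck reaction with biotinyl phenyl boronic acid. Blots were first probed with 15-LOX antibody, then stripped and developed with HRP-conjugated streptavidin by on-blot luminescence. Included no-probe controls.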

| effect of inhibitor pre-incubation on N144 labeling of recombinant 15-LOX-1 [1] | effect of inhibitor on N144 labeling in mouse heart lysate [2] | effect of inhibitor on N144 labeling in HeLa cell lysates [3] | Structure (SMILES) |
| --- | --- | --- | --- |
| labeling was clearly inhibited | reduced labeling | decrease of the labeling | c1ccc2c(c1)SCc1c-2[nH]c2ccccc12 [PD-146176] |
| did not affect the labeling |  |  | CC(c1cc2ccccc2s1)N(O)C(N)=O (stereo not shown) [Zileuton] |
